The results in this text go back to ChEMBL document CHEMBL2150944, “Antimalarial activity of pyrroloiminoquinones from the Australian marine sponge Zyzzya sp” (J Med Chem, 2012).

Active and inactive are the calls of the source. The calls are words filed in the database; no cut-off is given here. Bounds are passed on as bounds.

In series [1] the test system is XRS6. As to the kind of experiment: Cytotoxicity against Chinese hamster Xrs-6 cells. The series is classed as cell-based. Conditions: Cricetulus griseus.
Series [2] concerns HCT-116. Nature of the series: Cytotoxicity against human HCT116 cells. The series is classed as functional, cell-based.
The subject of series [3] is Plasmodium falciparum. As to the kind of experiment: Antimalarial activity against chloroquine-sensitive Plasmodium falciparum 3D7 trophozoite stage assessed as growth inhibition at 75 nM after 10 hrs by [3H]-hypoxanthine incorporation assay. The series is classed as functional, organism-based. The procedure, abridged: (§1)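 Synchronous 3D7 rings (~10−16 h post-invasion) or trophozoites (~24−30 h post-invasion), 0.5% parasitemia, 5% hematocrit, exposed 4, 6 or 10 h to compound or 0.04% DMSO vehicle. Cultures are washed, plated in triplicate with 0.5 μCi 3H-hypoxanthine, and incorporation is counted after ~48−72 h. Percent growth is relative to matched vehicle controls, from at least two independent experiments.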

Series [4] relates to Plasmodium falciparum. Nature of the series: Antimalarial activity against chloroquine-sensitive Plasmodium falciparum 3D7 ring stage assessed as growth inhibition at 75 nM after 10 hrs by [3H]-hypoxanthine incorporation assay. The series is classed as functional, organism-based. The procedure, abridged:
as §1

In series [5] the test system is Plasmodium falciparum. As to the kind of experiment: Antimalarial activity against chloroquine-sensitive Plasmodium falciparum 3D7 ring stage assessed as growth inhibition at 150 nM after 10 hrs by [3H]-hypoxanthine incorporation assay. The series is classed as functional, organism-based. The procedure, abridged: as §1
Series [6] deals with Plasmodium falciparum. Nature of the series: Antimalarial activity against chloroquine-sensitive Plasmodium falciparum 3D7 trophozoite stage assessed as growth inhibition at 150 nM after 10 hrs by [3H]-hypoxanthine incorporation assay. The series is classed as functional, organism-based. The procedure, abridged:
as §1

Series [7] in a line: Selectivity index, ratio of IC50 for human HEK293 cells to IC50 for chloroquine-resistant Plasmodium falciparum Dd2. The series is classed as toxicity, cell-based. The conditions noted are these: read-out: Ratio IC50.
Series [8] has as its system HEK293. As to the kind of experiment: Cytotoxicity against human HEK293 cells assessed as growth inhibition after 72 hrs by Alamar blue assay. The series is classed as cell-based. Conditions: HEK293, 72 h. In outline: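 HEK293 adherent cells (3000/well) were incubated with compound for 72 h at 37 °C and 5% CO2. Medium was removed, then 10% Alamar Blue was added for 5−6 h. Fluorescence was read at ex 535/em 590 nm. Inhibition was normalised to DMSO and 10 μM puromycin controls. IC50 came from nonlinear variable-slope regression of % inhibition against log dose.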
For orientation: Alamar Blue is a resazurin reagent that responds to reducing activity.

Series [9] deals with Plasmodium falciparum. As to the kind of experiment: Antimalarial activity against chloroquine-sensitive Plasmodium falciparum 3D7 assessed as growth inhibition after 72 hrs by DAPI staining. The series is classed as functional, organism-based. Conditions: 3D7, 72 h. In outline: (§2)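 P. falciparum 3D7 or Dd2 at 2% or 3% parasitemia, 0.3% hematocrit, exposed 72 h at 37 °C, 5% CO2. Staining with DAPI plus saponin and Triton X-100, 5 h at room temperature in the dark, then confocal imaging and automated counting of parasite spots. Percent inhibition is calculated against DMSO and 2 μM artemisinin controls.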

Series [10] deals with Plasmodium falciparum. Nature of the series: Antimalarial activity against chloroquine-resistant Plasmodium falciparum Dd2 assessed as growth inhibition after 72 hrs by DAPI staining. The conditions noted are these: Dd2, 72 h. The series is classed as functional, organism-based. In outline:
as §2

Series [11] is described as follows: Selectivity index, ratio of IC50 for human HEK293 cells to IC50 for chloroquine-sensitive Plasmodium falciparum 3D7. The series is classed as toxicity, cell-based. The conditions noted are these: read-out: Ratio IC50.
Series [12] has as its system Mus musculus. Nature of the series: Toxicity in Swiss albino mouse assessed as reduced activity upto 4 mg/kg/day, sc for 4 days. The series is classed as organism-based. Also noted: route subcutaneous. Conditions: in vivo, 96 h. In outline: (§3)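 Healthy mice dosed subcutaneously daily for 4 consecutive days, compound in Tween 80/ethanol (7/3 v/v) diluted 10-fold in distilled water (~0.2 mL). Mice are assessed before and after dosing for weight loss >10%, ruffled coat, shaking, severe pallor, reduced activity and behaviour changes.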

Series [13] deals with Mus musculus. As to the kind of experiment: Toxicity in Swiss albino mouse assessed as reduced activity at 8 mg/kg/day, sc for 4 days. The series is classed as organism-based. Conditions: in vivo, 96 h. Details: route subcutaneous. The procedure, abridged: as §3
Series [14] deals with Plasmodium falciparum. Nature of the series: Antimalarial activity against chloroquine-sensitive Plasmodium falciparum 3D7 ring stage assessed as growth inhibition at 204 nM after 10 hrs by [3H]-hypoxanthine incorporation assay. The series is classed as functional, organism-based. The procedure, abridged:
as §1

The subject of series [15] is Mus musculus. As to the kind of experiment: Toxicity in Swiss albino mouse assessed as shaking upto 4 mg/kg/day, sc for 4 days. The series is classed as organism-based. Also noted: route subcutaneous. The conditions noted are these: in vivo, 96 h. The procedure, abridged: as §3
A short description of series [16]: Half life in mouse liver microsomes at 1 uM after 60 mins. The series is classed as ADME, Microsome. In outline: (§4)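 1 μM compound incubated at 37 °C with human or mouse liver microsomes (0.4 mg/mL protein) in 0.1 M phosphate pH 7.4. Reaction started with an NADPH-regenerating system plus MgCl2 and quenched with ice-cold acetonitrile at time points up to 60 min. Parent loss is followed by LC−MS and fitted to exponential decay, giving half-life and in vitro CLint.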
(In general: Microsomes from liver hold many membrane-bound enzymes, among them those of drug oxidation.)

Series [17] relates to Mus musculus. Nature of the series: Toxicity in Swiss albino mouse assessed as body weight loss > 10 % upto 4 mg/kg/day, sc for 4 days. The conditions noted are these: in vivo, 96 h. The series is classed as organism-based. Details: route subcutaneous. The procedure, abridged:
as §3

Series [18] deals with Plasmodium falciparum. Nature of the series: Antimalarial activity against chloroquine-sensitive Plasmodium falciparum 3D7 trophozoite stage assessed as growth inhibition at 408 nM after 10 hrs by [3H]-hypoxanthine incorporation assay. The series is classed as functional, organism-based. In outline:
as §1

For series [19], the system named is Plasmodium falciparum. Nature of the series: Antimalarial activity against chloroquine-sensitive Plasmodium falciparum 3D7 trophozoite stage assessed as growth inhibition at 204 nM after 10 hrs by [3H]-hypoxanthine incorporation assay. The series is classed as functional, organism-based. In outline:
as §1

Series [20] in a line: Intrinsic clearance in human liver microsomes assessed as per mg of protein at 1 uM after 60 mins. The conditions noted are these: read-out: CLH. The series is classed as ADME, Microsome. The procedure, abridged: as §4
For series [21], the system named is Mus musculus. As to the kind of experiment: Toxicity in Swiss albino mouse assessed as ruffled coat at 8 mg/kg/day for 4 days. The series is classed as organism-based. The conditions noted are these: in vivo, 96 h. In outline: as §3
The nature of series [22]: Plasma concentration in Swiss mouse at 8 mg/kg, sc administered as solution measured 1 hr post dose. Also noted: dose 8 mg/kg, route subcutaneous. The series is classed as ADME, organism-based. The procedure, abridged:
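Nonfasted male Swiss outbred mice (26−34 g), nominal 8 mg/kg subcutaneous into the dorsal skinfold in saline vehicle with 5−7% DMSO. Blood is drawn by cardiac puncture under isoflurane at 0.25, 1 or 4 h (n = 2 per time point) into stabilizer. Plasma is precipitated with acetonitrile and quantified by UPLC−MS against standards in blank mouse plasma.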

The nature of series [23]: Half life in human liver microsomes at 1 uM after 60 mins. The series is classed as ADME, Microsome. In outline:
as §4

The test system of series [24] is Plasmodium berghei. As to the kind of experiment: Antimalarial activity against chloroquine-sensitive Plasmodium berghei ANKA infected in Swiss albino mouse assessed as suppression of parasitemia at 4 mg/kg/day, ip measured on day 4 post infection by Giemsa staining. The series is classed as functional, organism-based.
Series [25] deals with Mus musculus. Nature of the series: Toxicity in Swiss albino mouse assessed as behaviour changes upto 4 mg/kg/day, sc for 4 days. The series is classed as organism-based. Also noted: route subcutaneous. The conditions noted are these: in vivo, 96 h. The procedure, abridged: as §3
Series [26] relates to Mus musculus. As to the kind of experiment: Toxicity in Swiss albino mouse assessed as body weight loss > 10 % at 8 mg/kg/day, sc for 4 days. The series is classed as organism-based. Also noted: route subcutaneous. Conditions: in vivo, 96 h. The procedure, abridged: as §3
Series [27] relates to Mus musculus. Nature of the series: Toxicity in Swiss albino mouse assessed as severe pallor upto 4 mg/kg/day, sc for 4 days. The series is classed as organism-based. Also noted: route subcutaneous. Conditions: in vivo, 96 h. The procedure, abridged:
as §3

A short description of series [28]: Intrinsic clearance in mouse liver microsomes assessed as per mg of protein at 1 uM after 60 mins. The series is classed as ADME, Microsome. The conditions noted are these: read-out: CLH. In outline: as §4
Series [29] deals with Plasmodium falciparum. Nature of the series: Antimalarial activity against chloroquine-sensitive Plasmodium falciparum 3D7 ring stage assessed as growth inhibition at 408 nM after 10 hrs by [3H]-hypoxanthine incorporation assay. The series is classed as functional, organism-based. The procedure, abridged: as §1
For series [30], the system named is Mus musculus. As to the kind of experiment: Toxicity in Swiss albino mouse assessed as ruffled coat upto 4 mg/kg/day for 4 days. The series is classed as organism-based. Conditions: in vivo, 96 h. The procedure, abridged: as §3

For orientation: IC50 means the point on the concentration scale where inhibition reaches its midpoint. Regarding `O=C1C(NCCc2ccc(O)cc2)=CC2=NCCc3c[nH]c1c32` [MAKALUVAMINE D], the IC50 was 80 nM in series [1] and above 170 nM in [2].
`C[C@@H]1CC[C@H]2[C@@H](C)C(=O)O[C@@H]3O[C@@]4(C)CC[C@@H]1[C@]32OO4`: the “growth inhibition (GI)” value in [3], in series [4], in series [5] and in [6] was “Active” throughout.
For `CN1CCc2c[nH]c3c2C1=CC(=O)C3=O` [DAMIRONES B], the selectivity ratio in [7] is above 32; in [11] it was above 10. Also, the IC50 in [8] was above 120000 nM; in series [9], 12200 nM; in series [10] it was 3800 nM.
For `CN1CCc2cn(C)c3c2C1=CC(=O)C3=O` [DAMIRONES A] the same measures were above 333, above 63, above 120000 nM, 1880 nM and 360 nM.
As to `Cn1cc2c3c1C(=O)C(N/C=C/c1ccc(O)cc1)=CC3=NCC2` [MAKALUVAMINE E], the figures for the IC50 in series [1] and in series [2] were 80 nM and above 170 nM, respectively.
In general, half-life refers to how long it takes for the measured level to halve. A low value points to rapid decline. Regarding `C[N+]1=C2C=C(NCCc3ccc(O)cc3)C(=O)c3[nH]cc(c32)CC1.O=C([O-])C(F)(F)F` [MAKALUVAMINE J TFA SALT], the selectivity ratio was 54 in series [7] and 48 in [11]. Further, the Activity entry in series [12] is listed as “Non-toxic”; in series [13], “Toxic”; in series [15], “Non-toxic”; in [17], “Non-toxic”; in [21] it was “Toxic”; in series [25], “Non-toxic”. Further, the results for the Activity result in series [26], in series [27] and in [30] were “Toxic”, “Non-toxic” and “Non-toxic”, respectively. Further, the IC50 in [8] stood at 1200 nM; in [9], 25 nM; in [10], 22 nM. Also, the “growth inhibition (GI)” value in series [14], in series [18], in series [19] and in series [29] was “Active” in each case. The half-life at 1 µM in series [16] was 42 min; in series [23], above 350 min. For the same molecule, the microsomal CLint at 1 µM in series [20] is below 5 µL/min/mg; in [28] it was 41 µL/min/mg. For the same molecule, in series [22], the concentration at 1 h was 1700 nM. Also, the result in series [24] was inactive.
As for `C[N+]1=C2C=C(N)C(=O)c3[nH]cc(c32)CC1` [MAKALUVAMINE C], the IC50 was 80 nM in [1] and above 170 nM in series [2].
